≈ marks a conversion by molar mass, not a printed value.
System: Mycobacterium tuberculosis
Assay: Antitubercular activity against Mycobacterium tuberculosis H37Rv after 7 days
Assay type: functional, organism-based
Settings: 168 h
Procedure, shortened: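 MABA in 7H9 broth with 0.2% glycerol, 1.0 g/l Casitone, 10% OADC and 0.05% Tween 80, grown to OD600 0.4. Culture diluted 1:50 to give 2 × 10^5 CFU/ml. Twofold serial dilutions made from DMSO stock. Incubated 37 °C for 7 days, then alamar blue added and read after 24 h. MIC is the lowest concentration preventing the blue-to-pink change. Rifampicin reference.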

SMILES | MIC [µM] | IC50 [nM]
Cc1ccc(NC(=O)C2CC(=O)N(CCc3c[nH]c4ccc(Cl)cc34)C2)cc1 (stereo not drawn) | 80.8 (≈ 32 µg/mL) | –
Cc1[nH]c2cc(C(=O)N3CCN(Cc4ccccc4)CC3)ccc2c1C | 368 (≈ 128 µg/mL) | –
COc1cccc(CNC(=O)CN2CCCN(Cc3ccc(Cl)cc3)S2(=O)=O)c1 | 146 (≈ 64 µg/mL) | –
Cc1oc(-c2ccccc2)nc1CN1CCN(C(=O)c2ccccc2)CC1 | 187 (≈ 67.8 µg/mL) | –
O=C(C1CC(=O)N(C2CCCC2)C1)N1CCC(Cc2ccccc2)CC1 (stereo not drawn) | 361 (≈ 128 µg/mL) | –
O=C(NCc1ccc(F)cc1)C1CC(=O)N(C2CCCCCCC2)C1 (stereo not drawn) | 369 (≈ 128 µg/mL) | –
O=C(c1ccc(F)cc1)N1CCN(C2c3ccccc3-c3ccccc32)CC1 | 85.9 (≈ 32 µg/mL) | –
O=C(c1cccs1)N1CCN(C2c3ccccc3-c3ccccc32)CC1 | 355 (≈ 128 µg/mL) | –
CCCCCCCc1ccc(C(=O)Oc2ccc([N+](=O)[O-])cc2)cc1 | 187 (≈ 64 µg/mL) | –
Cc1ccc(OC(=O)c2ccc(Cl)cc2)cc1 | 259 (≈ 64 µg/mL) | –
CCCCCCc1ccc(C(=O)Oc2ccc(Cl)cc2)cc1 | 202 (≈ 64 µg/mL) | –
Cc1ccc(C(=O)CC(=O)c2ccc(Cl)cc2)c(O)c1 | 13.8 (≈ 4 µg/mL) | –
CCc1ccc(C(=O)Oc2cccnc2)cc1 | 563 (≈ 128 µg/mL) | –
CCCCCc1ccc(OC(=O)c2ccc(Cl)cc2)cc1 | 106 (≈ 32 µg/mL) | –
O=C(Nc1ccccc1O)c1ccc(Oc2ccc([N+](=O)[O-])cc2)cc1 | 5.7 (≈ 2 µg/mL) | –
Cc1ccc(/N=C/c2cc(Cc3ccccc3Cl)ccc2O)c(O)c1 | 182 (≈ 64 µg/mL) | –
O=C1c2ccc(Oc3cccc([N+](=O)[O-])c3)cc2C(=O)N1c1ccccc1O | 85 (≈ 32 µg/mL) | –
Oc1cccc(Oc2c(F)c(F)nc(F)c2F)c1 | 247 (≈ 64 µg/mL) | –
CCc1ccc(O)c(/N=C/c2cc(Cl)cc(Cl)c2O)c1 | 206 (≈ 64 µg/mL) | –
O=[N+]([O-])c1ccc(Oc2cc(C(F)(F)F)ccc2Cl)cc1O | 384 (≈ 128 µg/mL) | –
S=C(c1ccc(Br)cc1)N1CCN(Cc2ccccc2)CC1 | 85.2 (≈ 32 µg/mL) | –

SMILES | MIC [µM] | IC50 [nM]
Cc1ccc(S(=O)(=O)N2CCN(C(=O)c3ccc(Br)cc3)CC2)cc1 | 302 (≈ 128 µg/mL) | –
Cc1ccc(C(=O)N2CCN(S(=O)(=O)c3ccccc3)CC2)cc1 | 372 (≈ 128 µg/mL) | –
O=C(Nc1ccc(C(F)(F)F)cc1)NC1CC(=O)N(C2CCCC2)C1 (stereo not drawn) | 180 (≈ 64 µg/mL) | –
CCCCCc1ccc(Oc2ccccc2)c(O)c1 | 3.5 (≈ 0.897 µg/mL) | 17
CCCCCCCCCCCCCCc1ccc(Oc2ccccc2)c(O)c1 | 460 (≈ 176 µg/mL) | 150
CN(C(=O)C1CC(=O)N(C2CCCCCC2)C1)c1cc(-c2ccccc2)c(O)c(-c2ccccc2)c1 (stereo not drawn) | > 125 | 360
O=C(CCN1C(=O)c2ccccc2C1=O)N1CCN(C(c2ccccc2)c2ccccc2)CC1 | 141 (≈ 64 µg/mL) | –
Cc1ccc(C(=O)N2CCN(c3cccc(Cl)c3)CC2)cc1C | > 125 | 990
O=C(c1ccccc1)N1CCN(C2c3ccccc3-c3ccccc32)CC1 | > 125 | 90
Oc1cc(CCCc2ccccc2)ccc1Oc1ccc(Cl)cc1Cl | 50 (≈ 18.7 µg/mL) | 50
Oc1cc(CCc2ccccc2)ccc1Oc1ccc(Cl)cc1Cl | 52 (≈ 18.7 µg/mL) | 21
CC(C)Cc1ccc(Oc2ccc(Cl)cc2Cl)c(O)c1 | 60 (≈ 18.7 µg/mL) | 96
CCCCCCc1ccc(Oc2ccccc2)c(O)c1 | 7.8 (≈ 2.11 µg/mL) | 11
O=C(Nc1cc(Br)cc(C(F)(F)F)c1)C1CC(=O)N(C2CCCCC2)C1 (stereo not drawn) | 62.5 (≈ 27.1 µg/mL) | 850
Cc1ccc(C(=O)N2CCN(C3c4ccccc4-c4ccccc43)CC2)cc1 | > 125 | 400
CCCCc1ccc(Oc2ccc(Cl)cc2Cl)c(O)c1 | 30 (≈ 9.34 µg/mL) | 91
Oc1cc(Cc2ccccc2)ccc1Oc1ccc(Cl)cc1Cl | 27 (≈ 9.32 µg/mL) | 51
CN(Cc1c2ccccc2cc2ccccc12)C(=O)C1CC(=O)N(C2CCCCCCC2)C1 (stereo not drawn) | 62.5 (≈ 27.7 µg/mL) | 320
CN(Cc1c2ccccc2cc2ccccc12)C(=O)C1CC(=O)N(C2CC3CCC2C3)C1 (stereo not drawn) | 125 (≈ 53.3 µg/mL) | 460
CCCCCCCCc1ccc(Oc2ccccc2)c(O)c1 | 6.4 (≈ 1.91 µg/mL) | 5
CO[C@H]1/C=C/O[C@@]2(C)Oc3c(C)c(O)c4c(O)c(c(/C=N/N5CCN(C)CC5)c(O)c4c3C2=O)NC(=O)/C(C)=C\C=C\[C@H](C)[C@H](O)[C@@H](C)[C@@H](O)[C@@H](C)[C@H](OC(C)=O)[C@@H]1C [RIFAMPIN] | 0.01 (≈ 0.00823 µg/mL) | –
